From PMC6445238 (Drug Design, Development and Therapy, 2019)

Assays:
[1] = MAD study, safety and tolerability; assay type: in vivo, human; conditions: for Headache, number of subjects (%) / Hyperbilirubinemia, number of subjects (%) / Hyperhidrosis, number of subjects (%) / Hypoesthesia, number of subjects (%) / Insomnia, number of subjects (%) / Muscle hemorrhage, number of subjects (%) / Musculoskeletal stiffness, number of subjects (%) / Nausea, number of subjects (%) / Neck pain, number of subjects (%) / Oropharyngeal pain, number of subjects (%) / Subjects with any TEAEs, number of subjects (%) / Vomiting, number of subjects (%) / Abdominal discomfort, number of subjects (%) / Abdominal pain, number of subjects (%) / Anxiety, number of subjects (%) / Back pain, number of subjects (%) / Diarrhea, number of subjects (%) / Dizziness, number of subjects (%) / Epistaxis, number of subjects (%) / Erythema of eyelid, number of subjects (%) / Erythema, number of subjects (%): N=6
In short: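 MAD cohorts were 6 active and 2 placebo healthy males, dosed once daily for 7 days, confined day −1 to day 8, with follow-up on day 14. Safety was monitored by vital signs, clinical labs, 12-lead ECG, physical exams, and AEs reported by subjects or observed by investigators. AEs were coded with MedDRA 19.1. Counts are given as subjects with AEs, % of the safety population. Placebo subjects were pooled.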

[2] = system: dopaminergic neuronal cells in the substantia nigra and striatum; conditions: ref unpublished data, cited from earlier work

Cc1nn(Cc2ccc(Br)cc2)c(C)c1NC(=O)CSc1ccccc1 [KM-819]
Headache, number of subjects (%) ([1]; 100 mg QD 7 days, young): 1 (16.7) | Hyperbilirubinemia, number of subjects (%) ([1]; 100 mg QD 7 days, young): 0 | Hyperhidrosis, number of subjects (%) ([1]; 100 mg QD 7 days, young): 0 | Hypoesthesia, number of subjects (%) ([1]; 100 mg QD 7 days, young): 0 | Insomnia, number of subjects (%) ([1]; 100 mg QD 7 days, young): 0 | Muscle hemorrhage, number of subjects (%) ([1]; 100 mg QD 7 days, young): 0 | Musculoskeletal stiffness, number of subjects (%) ([1]; 100 mg QD 7 days, young): 0 | Nausea, number of subjects (%) ([1]; 100 mg QD 7 days, young): 1 (16.7) | Neck pain, number of subjects (%) ([1]; 100 mg QD 7 days, young): 0 | Oropharyngeal pain, number of subjects (%) ([1]; 100 mg QD 7 days, young): 0 | Subjects with any TEAEs, number of subjects (%) ([1]; 100 mg QD 7 days, young): 4 (66.7) | Vomiting, number of subjects (%) ([1]; 100 mg QD 7 days, young): 0 | Abdominal discomfort, number of subjects (%) ([1]; 200 mg QD 7 days, elderly): 0 | Abdominal pain, number of subjects (%) ([1]; 200 mg QD 7 days, elderly): 1 (16.7) | Anxiety, number of subjects (%) ([1]; 200 mg QD 7 days, elderly): 0 | Back pain, number of subjects (%) ([1]; 200 mg QD 7 days, elderly): 2 (33.3) | Diarrhea, number of subjects (%) ([1]; 200 mg QD 7 days, elderly): 1 (16.7) | Dizziness, number of subjects (%) ([1]; 200 mg QD 7 days, elderly): 0 | Epistaxis, number of subjects (%) ([1]; 200 mg QD 7 days, elderly): 0 | Erythema of eyelid, number of subjects (%) ([1]; 200 mg QD 7 days, elderly): 0 | Erythema, number of subjects (%) ([1]; 200 mg QD 7 days, elderly): 0 | Headache, number of subjects (%) ([1]; 200 mg QD 7 days, elderly): 1 (16.7) | Hyperbilirubinemia, number of subjects (%) ([1]; 200 mg QD 7 days, elderly): 0 | Hyperhidrosis, number of subjects (%) ([1]; 200 mg QD 7 days, elderly): 0 | Hypoesthesia, number of subjects (%) ([1]; 200 mg QD 7 days, elderly): 0 | Insomnia, number of subjects (%) ([1]; 200 mg QD 7 days, elderly): 1 (16.7) | Muscle hemorrhage, number of subjects (%) ([1]; 200 mg QD 7 days, elderly): 1 (16.7) | Musculoskeletal stiffness, number of subjects (%) ([1]; 200 mg QD 7 days, elderly): 0 | Nausea, number of subjects (%) ([1]; 200 mg QD 7 days, elderly): 0 | Neck pain, number of subjects (%) ([1]; 200 mg QD 7 days, elderly): 1 (16.7) | Oropharyngeal pain, number of subjects (%) ([1]; 200 mg QD 7 days, elderly): 0 | Subjects with any TEAEs, number of subjects (%) ([1]; 200 mg QD 7 days, elderly): 3 (50.0) | Vomiting, number of subjects (%) ([1]; 200 mg QD 7 days, elderly): 0 | Abdominal discomfort, number of subjects (%) ([1]; 200 mg QD 7 days, young): 1 (16.7) | Abdominal pain, number of subjects (%) ([1]; 200 mg QD 7 days, young): 0 | Anxiety, number of subjects (%) ([1]; 200 mg QD 7 days, young): 0 | Back pain, number of subjects (%) ([1]; 200 mg QD 7 days, young): 1 (16.7) | Diarrhea, number of subjects (%) ([1]; 200 mg QD 7 days, young): 0 | Dizziness, number of subjects (%) ([1]; 200 mg QD 7 days, young): 2 (33.3) | Epistaxis, number of subjects (%) ([1]; 200 mg QD 7 days, young): 0 | Erythema of eyelid, number of subjects (%) ([1]; 200 mg QD 7 days, young): 0 | Erythema, number of subjects (%) ([1]; 200 mg QD 7 days, young): 0 | Headache, number of subjects (%) ([1]; 200 mg QD 7 days, young): 5 (83.3) | Hyperbilirubinemia, number of subjects (%) ([1]; 200 mg QD 7 days, young): 1 (16.7) | Hyperhidrosis, number of subjects (%) ([1]; 200 mg QD 7 days, young): 0 | Hypoesthesia, number of subjects (%) ([1]; 200 mg QD 7 days, young): 2 (33.3) | Insomnia, number of subjects (%) ([1]; 200 mg QD 7 days, young): 0 | Muscle hemorrhage, number of subjects (%) ([1]; 200 mg QD 7 days, young): 0 | Musculoskeletal stiffness, number of subjects (%) ([1]; 200 mg QD 7 days, young): 1 (16.7) | Nausea, number of subjects (%) ([1]; 200 mg QD 7 days, young): 4 (66.7) | Neck pain, number of subjects (%) ([1]; 200 mg QD 7 days, young): 0 | Oropharyngeal pain, number of subjects (%) ([1]; 200 mg QD 7 days, young): 1 (16.7) | Subjects with any TEAEs, number of subjects (%) ([1]; 200 mg QD 7 days, young): 5 (83.3) | Vomiting, number of subjects (%) ([1]; 200 mg QD 7 days, young): 4 (66.7) | Abdominal discomfort, number of subjects (%) ([1]; 400 mg QD 7 days, young): 0 | Abdominal pain, number of subjects (%) ([1]; 400 mg QD 7 days, young): 0 | Anxiety, number of subjects (%) ([1]; 400 mg QD 7 days, young): 0 | Back pain, number of subjects (%) ([1]; 400 mg QD 7 days, young): 1 (16.7) | Diarrhea, number of subjects (%) ([1]; 400 mg QD 7 days, young): 0 | Dizziness, number of subjects (%) ([1]; 400 mg QD 7 days, young): 0 | Epistaxis, number of subjects (%) ([1]; 400 mg QD 7 days, young): 1 (16.7) | Erythema of eyelid, number of subjects (%) ([1]; 400 mg QD 7 days, young): 1 (16.7) | Erythema, number of subjects (%) ([1]; 400 mg QD 7 days, young): 0 | Headache, number of subjects (%) ([1]; 400 mg QD 7 days, young): 4 (66.7) | Hyperbilirubinemia, number of subjects (%) ([1]; 400 mg QD 7 days, young): 0 | Hyperhidrosis, number of subjects (%) ([1]; 400 mg QD 7 days, young): 1 (16.7) | Hypoesthesia, number of subjects (%) ([1]; 400 mg QD 7 days, young): 0 | Insomnia, number of subjects (%) ([1]; 400 mg QD 7 days, young): 0 | Muscle hemorrhage, number of subjects (%) ([1]; 400 mg QD 7 days, young): 0 | Musculoskeletal stiffness, number of subjects (%) ([1]; 400 mg QD 7 days, young): 1 (16.7) | Nausea, number of subjects (%) ([1]; 400 mg QD 7 days, young): 0 | Neck pain, number of subjects (%) ([1]; 400 mg QD 7 days, young): 0 | Oropharyngeal pain, number of subjects (%) ([1]; 400 mg QD 7 days, young): 0 | Subjects with any TEAEs, number of subjects (%) ([1]; 400 mg QD 7 days, young): 5 (83.3) | Vomiting, number of subjects (%) ([1]; 400 mg QD 7 days, young): 0 | subjects withdrawn due to AEs ([1]; MAD, headache): 2 | serious adverse events (SAEs) reported ([1]; MAD, headache, considered unlikely related to KM-819): 1 | behavioral impairments [2]: improved the behavioral impairments | protection of dopaminergic neuronal cells ([2]; substantia nigra and striatum): protected the dopaminergic neuronal cells
